Source: PubChem BioAssay (several laboratories)
Compounds with a hit are over-represented: about 5.1% of the library has one in this group of screens.
STAT3 inh – reduces IL-6 driven STAT3 reporter signal. inhibition, % at 5.5 µM. AID 862. U3A cells, IL-6 STAT3-luciferase reporter, luminescence; host cell line lacks STAT1. hit rate 0.89% among 190,000;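 active = inhibition above the mean inhibition across all screened compounds plus 3 SD, cut at about 44% in these data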;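 also: 0% = DMSO only wells and 100% = 100 µM nifuroxazide control wells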
STAT1 activator – increases IFN-gamma driven STAT1 reporter signal; NIH 3T3 STAT1-luciferase reporter, luminescence; 100% = IFN-gamma alone, no compound; activation (% of control), % at 5.5 µM; hit rate 2.6% among 200,000; AID 932;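 active = activation above the screen-wide mean activation plus 3 SD, cut at about 130% in these data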;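 also: raw ratio to IFN-gamma control signal so 100% means no change and 0% no light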
STAT1 inh – STAT1 signaling inhibition | AID 920 | inhibition, % at 5.5 µM | NIH 3T3 STAT1-luciferase reporter, IFN-gamma, luminescence | hit rate 0.35% among 200,000;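 active = inhibition above a set limit, the mean inhibition across all tested compounds plus 3 SD, cut at about 34% in these data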;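 also: 0% = IFN-gamma with DMSO and 100% = IFN-gamma with 300 µM nifuroxazide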
APP 5'UTR act – activates APP 5'UTR luciferase reporter; SH-SY5Y APP 5'UTR luciferase reporter, luminescence; zero percent = DMSO vehicle wells; activation, % at 2 µM; hit rate 1% among 190,000; AID 1276;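 active = activation above a set limit, based on mean plus 3 SD of controls, cut at about 140% in these data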
NF-kB neuron act – NF-kB expression increase, human neuronal cells; hit rate 1.6% among 190,000; fold change at 12.5 µM; NF-kB reporter expression; active compounds read high; AID 1239; in the data active = fold change above about 3.3
STAT3 act – increases IL-6 driven STAT3 reporter signal | U3A cells, IL-6 STAT3-luciferase reporter, luminescence; 100% = signal with IL-6 EC80 alone | activation (% of control), % at 5.6 µM | hit rate 0.91% among 190,000 | AID 871;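 active = activation above the screen-wide mean of compound activation plus 3 SD, cut at about 130% in these data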;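 also: 0% = background luminescence of wells with medium and substrate only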
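Test system: Human STAT1-deficient U3A cells with stable STAT3-luciferase reporter | Also added: Interleukin-6, 33 ng/mL | Timing: Compound pre-incubation 1 h before IL-6, then 6 h stimulation at 37 °C | Technique: Luciferase reporter luminescence | Read-out: Percent of IL-6-only median luminescence | Benchmarks: IL-6-only wells as 100% reference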
STAT1 activ conf – confirmation of STAT1 signaling activators | hit rate 97% among 1,200 | activation (% of control), % at 5.7 µM | AID 1262 | shares compounds with STAT1 activator | NIH 3T3 STAT1-luciferase reporter, IFN-gamma potentiation, luminescence; 100% = IFN-gamma EC80 alone, no compound;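 active = activation above a set limit carried over from the earlier primary STAT1 screen, cut at about 140% in these data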;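 also: simple ratio to median IFN-gamma plus DMSO wells so 0% means no light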
NFkB act – counter-screen for STAT1 activators: NF-kappaB activation. hit rate 43% among 1,200. activation (% of control), % at 5.7 µM. HEK293T NF-kB luciferase reporter, TNF-alpha stimulated, luminescence; 100% = TNF-alpha with vehicle only. shares compounds with STAT1 activator;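 active = activation above the mean of solvent-only control wells plus 3 SD, set per campaign, cut at about 130% in these data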;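 also: TNF-alpha given at a submaximal dose yielding about 80% of full reporter signal; values are well signal over median control so 100% means no change and 0% no light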
STAT3 act STAT1c – counter-screen for STAT1 activators: human STAT3 activation; shares compounds with STAT1 activator; U3A cells STAT3-luciferase reporter, IL-6, luminescence; cells lack STAT1; 100 = IL-6 alone, no compound effect; activation (% of control), % at 5.7 µM; hit rate 46% among 1,200; AID 1316;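 active = activation above the solvent-only control well mean plus 3 SD, set per plate batch, cut at about 110% in these data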;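 also: 0% = no luminescence and 100% = median IL-6 plus DMSO wells; higher means more STAT3 reporter activation so hits are non-selective activators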
* marks the source's active call; other numbers are inactive results; . = no result shown.

SMILES	STAT3 inh	STAT1 activator	STAT1 inh	APP 5'UTR act	NF-kB neuron act	STAT3 act	STAT1 activ conf	NFkB act	STAT3 act STAT1c
CC(C)(Oc1ccc(Cl)cc1)C(=O)NCc1ccc(S(N)(=O)=O)cc1	1.2	97.0	0.1	0.5	1.08	103.0	.	.	.
COc1ccc2cc3c(N)c(C(=O)N4CCCC4)sc3nc2c1	17.7	156.8*	-62.2	120.5	1.32	90.3	116.8	106.5	99.4
COc1ccc(Nc2nc(Nc3ccc(OC)cc3)nc(SC3=NCCS3)n2)cc1	20.2	92.7	8.0	-5.7	0.53	87.2	.	.	.
CCOCC(=O)Nc1c(C(=O)Nc2ccc3c(c2)OCCO3)oc2ccccc12	7.3	155.4*	-59.9	129.2	1.35	100.3	159.8*	141.5*	102.6
COc1cccc(C(=O)Nc2ccc(C3CC3(Cl)Cl)cc2)c1 (stereo not given)	16.5	152.4*	-59.5	94.1	5.73*	89.1	192.7*	143.3*	104.4
CC(=O)Nc1cccc(-c2cn3ccccc3n2)c1	9.1	116.6	-19.4	7.5	1.7	98.0	.	.	.
C=CCSc1nncn1/N=C/c1ccc(OC)cc1	-25.2	183.8*	-91.6	110.9	3.39*	125.0	200.5*	145.9*	133.1*
O=C(Nc1ccn(Cc2ccccc2)n1)c1ccc2c(c1)OCO2	0.8	123.1	-24.8	42.5	1.76	108.0	.	.	.
O=C(CCCc1nc2ccccc2s1)Nc1ccc(N2CCOCC2)cc1	3.6	104.2	-4.7	-4.8	1.26	98.7	.	.	.
c1ccc2nc3c(nc2c1)[nH]c1ccccc13	-12.5	160.1*	-66.0	257.3*	5.9*	116.4	202.2*	131.5	126.1*
COC(=O)c1sccc1NC(=O)Nc1cccc(C)c1	-24.8	158.7*	-67.8	4.8	1.28	126.6	177.1*	133.8*	123.4*
Cc1ccc(S(=O)(=O)N(C)C)cc1NC(=S)NCc1ccco1	6.6	98.4	-0.3	4.4	0.96	101.8	.	.	.
CNc1nc(-c2ccc3c(c2)CCN3C(=O)c2ccccc2F)cs1	20.3	159.1*	-66.6	207.9*	7.49*	85.3	215.4*	142.6*	96.4
Cc1nc(-c2ccc(NC(=O)c3ccccc3Br)cc2)cs1	4.4	151.0*	-57.2	78.6	4.83*	96.2	173.9*	128.8	102.4
CN1CCN(c2ccc(C(=O)c3ccc(Br)cc3)cc2[N+](=O)[O-])CC1	-1.3	112.3	-15.3	-4.4	0.93	103.0	.	.	.
CC(C)(C)NC(=O)C(c1ccncc1)N(C(=O)Cn1nnc(-c2ccc(F)cc2)n1)c1cccc(F)c1 (stereo not given)	5.2	100.0	-1.5	-1.5	0.89	99.5	.	.	.
COc1ccc(NS(=O)(=O)c2ccc3nc(COc4ccc(Cl)c(C)c4)[nH]c3c2)cc1	-12.5	95.4	5.0	-7.8	0.49	106.4	.	.	.
O=C(NC1=NCCS1)c1sc2ccccc2c1Cl	1.7	172.6*	-79.0	145.7*	7.12*	102.7	210.3*	129.7	115.9*
Cc1ccc(N(CC(=O)NC(C)c2ccccc2)S(=O)(=O)c2cccs2)cc1 (stereo not given)	-5.8	103.7	-4.0	1.0	0.84	102.2	.	.	.
O=C(/C=C\Nc1ccc(Br)cc1)c1cccnc1	14.4	161.6*	-69.7	209.8*	8.85*	90.8	198.0*	117.5	90.0
CC(=O)Nc1cccc(OCC(O)Cn2c(C)nc3ccccc32)c1 (stereo not given)	14.9	96.0	4.9	20.7	0.93	89.3	.	.	.
O=C(Nc1ccc2c(c1)OCCO2)c1ccc(Br)s1	39.3	183.7*	-93.9	198.5*	11*	66.7	254.6*	116.2	92.6
COC(=O)c1ccc(/C=C/C(=O)c2ccc(OC)c(OC)c2)cc1	-5.2	102.9	-3.2	8.0	0.86	104.4	.	.	.
